Assay outcomes (PubChem)
TMEM16A act = activators or potentiators of mouse TMEM16A chloride channel. Q8BHY3. HEK293 TMEM16A/YFP-H148Q/I152L, iodide quench fluorescence; stronger effect = lower value. B-score at 10 µM. 0.3% of 340,000 active;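 active means fluorescence-ratio B-score plate-corrected deviation score at least 3 library SD below zero, with starting fluorescence score within 5 deviations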;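 further: channel opened by trigger with iodide after compound preincubation; score built on the fluorescence ratio of max minus min over baseline; more negative score means more quench and so TMEM16A activation or potentiation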
MC4R ag barr = agonists of human melanocortin 4 receptor (MC4R) beta-arrestin; P32245; U2OS MC4R beta-arrestin complementation, luminescence; percent of melanotan II response, DMSO zero; activation, % at 8.9 µM; 0.98% of 360,000 active; AID 540308;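 active means activation above a per-plate cutoff, the mean activation of sample wells on that plate plus 3 SD, cut at about 8% in these data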
CSC inhib = blocks cancer stem cells; cancer stem cell-like cells viability, luminescence; 1.1% of 300,000 active; inhibition, % at 7.5 µM; in the data active means inhibition above about 75%; tested in HMLE shEcad cells
TMEM16A inh = blocks the mouse calcium-activated chloride channel TMEM16A; HEK293 TMEM16A/YFP iodide influx fluorescence, ionomycin; normalized B-score (activity score, 25-100; higher = stronger inhibition) at 10 µM; AID 588511; 1.2% of 310,000 active; Q8BHY3;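 active means ratio plate-corrected score three or more library SD toward inhibition, starting fluorescence score within five deviations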;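 further: score derived from kinetic fluorescence span divided by baseline fluorescence per well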
MC4R antagonist = blocks human MC4R cAMP signaling; P32245; MC4R-expressing cells, MTII-stimulated cAMP, LANCE TR-FRET; inhibition, % at 6.5 µM; 0.48% of 360,000 active; AID 540295;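 active means inhibition above its plate's cutoff, the mean of tested wells on that plate plus 3 SD, cut at about 29% in these data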;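 further: 0% = Melanotan II alone and 100% = Melanotan II plus saturating MCL0020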
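System: U2OS cells stably expressing human melanocortin 4 receptor (MC4R). Reagent: Melanotan II challenge after compound preincubation. Doses: 6.5 µM. Times: 30-min compound, 1-h challenge, 1-h detection, room temperature. Measured by: TR-FRET with Eu-cAMP and labeled anti-cAMP, 671 nm. Replicates: singlicate.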
Beta cell apopt = blocks beta cell apoptosis; INS-1E cytokine-induced death, ATP luminescence, 48 h; percent of positive-control rescue, neutral wells zero; AID 435005; 0.8% of 300,000 active; protection from apoptosis, % (no concentration beside the values);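 active means Every replicate reaches about 75%, or at least half do and their mean reaches it too, limit read from the data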;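 further: 0% = cytokine-treated negative control wells and 100% = positive control rescue; higher means more ATP so stronger rescue from cytokine killing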
cAMP nonselect = counter-screen for MC4R antagonists: nonselective cAMP signaling inhibitors; shares compounds with MC4R antagonist; parental U2OS, forskolin cAMP, LANCE TR-FRET; inhibition, % at 6.5 µM; 26% of 1,600 active;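 active means mean inhibition over triplicates above the low-control well mean plus 3 SD, set per campaign, cut at about 13% in these data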;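 further: signal is single emission at 671 nm which falls as cellular cAMP rises; 0% = forskolin-stimulated wells and 100% = buffer without forskolin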
MC4R cAMP antag = human MC4R cAMP antagonism confirmation; inhibition, % at 6.5 µM; 27% of 1,600 active; shares compounds with MC4R antagonist; MC4R-expressing cells, MTII-stimulated cAMP, TR-FRET; in the data active means inhibition above about 29%;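 further: 0% = agonist stimulated wells alone and 100% = agonist stimulated wells plus saturating reference antagonist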
MC4R barr conf = human MC4R beta-arrestin agonism confirmation. shares compounds with MC4R ag barr. U2OS MC4R beta-arrestin recruitment, luminescence; scaled DMSO 0%, Melanotan II 100%. activation, % at 8.9 µM. 31% of 2,400 active;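 active means mean activation across replicates above the hit cutoff set in the earlier primary screen, cut at about 8% in these data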
MOR-DOR barr ag = OPRM1-OPRD1 heterodimer agonism counter-screen; activation, % at 9.2 µM; U2OS PathHunter beta-arrestin, beta-gal luminescence; percent of deltorphin B response, DMSO zero; 5.8% of 2,400 active; shares compounds with MC4R ag barr;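 active means mean activation across replicates exceeds the hit threshold derived in the earlier primary screen, cut at about 18% in these data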;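 further: 100% = deltorphin B at 0.9 µM final and 0% = DMSO alone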
Target sequence (P35372 whole entry, looked up): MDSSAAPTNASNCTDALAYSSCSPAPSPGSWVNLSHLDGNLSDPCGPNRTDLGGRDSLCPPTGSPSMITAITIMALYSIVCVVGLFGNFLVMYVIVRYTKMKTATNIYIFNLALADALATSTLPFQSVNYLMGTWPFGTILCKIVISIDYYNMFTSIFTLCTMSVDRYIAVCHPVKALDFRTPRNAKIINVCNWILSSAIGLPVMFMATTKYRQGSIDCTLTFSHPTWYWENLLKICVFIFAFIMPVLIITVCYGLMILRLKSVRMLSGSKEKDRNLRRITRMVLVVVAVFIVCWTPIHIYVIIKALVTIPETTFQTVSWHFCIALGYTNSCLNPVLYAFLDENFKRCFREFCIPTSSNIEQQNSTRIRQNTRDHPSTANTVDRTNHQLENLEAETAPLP
Target sequence (P41143 whole entry, looked up): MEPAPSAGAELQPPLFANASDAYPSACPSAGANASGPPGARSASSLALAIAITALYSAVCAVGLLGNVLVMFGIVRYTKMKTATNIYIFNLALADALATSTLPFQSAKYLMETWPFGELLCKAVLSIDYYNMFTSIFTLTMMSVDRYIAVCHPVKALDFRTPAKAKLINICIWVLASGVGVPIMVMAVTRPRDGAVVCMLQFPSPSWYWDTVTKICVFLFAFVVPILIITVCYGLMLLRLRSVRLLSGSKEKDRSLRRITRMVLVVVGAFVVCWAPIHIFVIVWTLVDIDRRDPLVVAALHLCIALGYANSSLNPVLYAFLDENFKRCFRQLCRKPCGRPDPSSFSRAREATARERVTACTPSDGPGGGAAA
TMEM16A reconf = TMEM16A (mouse) chloride channel inhibition, re-confirmation. shares compounds with TMEM16A inh. HEK293 TMEM16A/YFP-H148Q, iodide quench fluorescence; ionomycin added to raise cell calcium. inhibition, % at 10 µM. 39% of 2,300 active;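 active means mean duplicate percent inhibition, scaled so buffer wells are 0 and the reference blocker 100, over three buffer SD above buffer mean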
HEK293 Ca mobil = counter-screen for TMEM16A inhibitors: effect on calcium mobilization | shares compounds with TMEM16A inh | TMEM16A/YFP HEK293, Fluo4 calcium mobilization | calcium response (% of ionomycin), % at 10 µM | 2% of 2,300 active | AID 652231;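 active means duplicate-averaged calcium signal over 20% of the ionomycin maximum, relative to buffer baseline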;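 further: each well's signal is peak minus trough fluorescence divided by its pre-addition baseline; 0% = buffer wells and 100% = ionomycin wells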
Parental YFP cnt = acts in parental YFP-HEK293 cells lacking TMEM16A, counter-screen; shares compounds with TMEM16A inh; iodide YFP quench, ionomycin; YFP ratio F(max-min)/F0 at 10 µM; 2,300 tested, under 10 active; AID 652233;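 active means yellow fluorescent protein signal ratio exceeding the buffer control mean by over 5 SD of those controls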;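 further: ratio is mean of duplicate wells from kinetic YFP trace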
ClC-1 inh = blocks the rat ClC-1 voltage-dependent chloride channel; shares compounds with TMEM16A inh; CHO ClC-1-YFP, iodide influx fluorescence quench; iodide control reads 0, buffer control 100; ratio percent, % at 10 µM; 2,300 tested, under 10 active; AID 652236;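 active means duplicate-mean ratio percent above the mean of iodide-only control wells, which defines zero, plus 5 of their SD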;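 further: higher percent means stronger block of ClC-1 iodide influx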
* marks the source's active call; other numbers are inactive results; i = inactive; nt = no result shown. Rows were chosen to be rich in hits. Some 3.8% of all compounds tested hit in one or more screens of this group.

SMILES	TMEM16A act	MC4R ag barr	CSC inhib	TMEM16A inh	MC4R antagonist	Beta cell apopt	cAMP nonselect	MC4R cAMP antag	MC4R barr conf	MOR-DOR barr ag	others
O=C(c1ccccc1)N1N=C(c2ccccc2)CC1c1cccs1 (stereo unspecified)	i	2	-6	i	12	5	nt	nt	nt	nt
COc1ncccc1-c1cc2nc(NCCCN(C)C)n(C)c(=O)c2s1	nt	1	nt	nt	10	nt	nt	nt	nt	nt
O=C(Nc1ccccc1-c1nc2ccccc2[nH]1)c1ccc(N2C(=O)CCC2=O)cc1	i	10*	7	i	35*	11	-1	27	2	10
CC1(C)CC(=O)C2=C(C1)OC1=C(C(=O)CC(C)(C)C1)C2c1ccc(O)cc1O	i	-4	30	i	74*	102*	50*	52*	nt	nt	TMEM16A reconf=i;HEK293 Ca mobil=i;Parental YFP cnt=-0.58;ClC-1 inh=-4
N#Cc1ccc(S(=O)(=O)N2CCN(CC(=O)NCC3(N4CCOCC4)CCCCC3)CC2)cc1	i	-1	-7	nt	-1	-9	nt	nt	nt	nt
O=C(CCCc1ccccc1)Nc1ccc2c(c1)OCCO2	i	1	-11	i	0	9	nt	nt	nt	nt
CC(=O)OC[C@]12CC[C@H]3[C@@](C)(CC[C@H]4C(C)(C)CCC[C@]34C)[C@@H]1CC(C1=CC(=O)OC1O)O2 (stereo partly specified)	nt	91*	nt	nt	52*	nt	6	35*	26*	82*
CCN(C(=O)c1ccco1)c1nnc(-c2cccnc2)s1	i	-1	-15	i	18	-3	nt	nt	nt	nt
COc1ccc2oc(=O)c(-c3csc(Nc4cccc(O)c4)n3)cc2c1	i	13*	nt	i	30*	nt	5	2	28*	4
COc1ccc2[nH]c3c(c2c1)CCNC3=O	i	-1	-23	i	0	-9	nt	nt	nt	nt
CCCCN1CC(COCc2ccccc2)Oc2ccccc2S1(=O)=O (stereo unspecified)	nt	-2	nt	nt	6	nt	nt	nt	nt	nt
N#Cc1c(N2CCN(C(=O)c3ccccc3)CC2)nc(-c2ccccc2)c2c1CCCC2	i	-1	72	i	15	3	nt	nt	nt	nt
CCCCCCCCCC[N+](C)(C)CC/C=C1/c2ccccc2Sc2ccc(Cl)cc21	i	17*	106*	i	41*	91*	9	40*	18*	26*
CC(=O)N1N=C(c2ccccc2)CC1c1cccs1 (stereo unspecified)	i	0	-7	i	29*	-3	-3	-15	nt	nt
Cc1ccc2nc(-c3ccc(NS(C)(=O)=O)cc3)cc(-c3ccccc3)c2c1	i	4	56	i	7	-1	nt	nt	nt	nt
C=C1CCc2c([nH]c3ccc(OCC(C)C)cc23)C1=O	i	14*	87*	i	45*	139*	12	32*	13*	12
O=C(O)c1cnn(-c2nc(-c3ccc(Cl)cc3)cs2)c1C(F)(F)F	i	-1	-13	i	31*	-6	4	18	nt	nt
CCCCCCCCCCCCCCCC[N+](C)(C)Cc1ccc(F)cc1	i	16*	nt	nt	42*	nt	-1	32*	31*	13
O=C(/C=C/c1ccc2c(c1)OCO2)N1CCN(c2ccc(Cl)cc2)CC1	i	13*	4	i	29*	-3	-3	-17	2	4
CCCCCCCCCCC[N+](C)(C)CC/C=C1/c2ccccc2Sc2ccc(Cl)cc21	i	21*	59	i	36*	98*	7	30*	25*	19*
Cc1nnc(-c2cccc(Br)c2)c2cn(-c3cccc(Br)c3)nc12	i	13*	23	i	33*	5	5	29*	6	5
Cc1noc(C)c1NC(=O)Nc1ccc2c(c1)C(=O)N([C@H](C)CO)C[C@H](C)[C@@H](CN(C)S(=O)(=O)c1ccc(Cl)cc1)OCCCC[C@@H](C)O2	nt	0	nt	nt	4	nt	nt	nt	nt	nt
CCc1nnc(NS(=O)(=O)c2ccc(NC(=S)NC(=O)/C=C/c3ccc(C(C)C)cc3)cc2)s1	i	24*	52	100*	29*	-2	-2	-6	1	1
CC(=O)OC[C@]1(OC(C)=O)C[C@@]23CC[C@H]4[C@@](C)(CCC[C@@]4(C)C(=O)O)[C@@H]2CC[C@@H]1C3	i	-2	-12	i	-2	-13	nt	nt	nt	nt
Cc1ccc(-c2nnc3c(C(F)(F)F)nc4ccccc4n23)cc1	i	-2	-6	i	22	4	nt	nt	nt	nt
O=C(Nc1ccc2nc(SCc3ccc(Cl)cc3)sc2c1)c1ccccc1C(=O)N1CCOCC1	i	10.0*	14	i	64*	-5	30*	66*	24*	17
COc1ccc(-c2nnn(CC(=O)N3CCN(c4ccc(F)cc4)CC3)n2)cc1	i	0	nt	i	18	-2	nt	nt	nt	nt
O=C(NC(=O)N1CCCC1)c1csnn1	i	-2	10	i	5	-7	nt	nt	nt	nt
CCCN(CCC)C(=O)Cc1ccc(F)cc1	i	1	nt	i	0	-3	nt	nt	nt	nt
